Compound activity: PubChem BioAssay, several laboratories
The list is not random: actives were taken first. Their share in the collection is about 1.8%.
A1 inh – caspase 3/7 activation in MEF A1-2A-BIM cells, primary screen, A1 inhibitor project, cell-based, luminescence, HTS. AID 2462, 2010. 0.066% of 330,000 active. Caspase-Glo 3/7 luminescence, 3 h; percent of clofoctol response, vehicle zero. caspase activation, % (concentration not given with the values);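 active means over half of replicate activation scores above 10%, or exactly half above 10 with the replicate mean above 10; inconclusive means replicate mean below 10 yet half the replicates above 10; inactive means over half of replicates below 10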
ATG4B inh – ATG4B protease inhibitors, primary screen, biochemical, fluorescence, uHTS. Cysteine protease ATG4B (Homo sapiens), Q9Y4P1. ATG4B cleavage of LC3-PLA2, NBD-HPC fluorescence, 1 h. inhibition, % at 8.33 µM. 0.51% of 340,000 active. AID 504462, 2011; in the data active means inhibition above about 40%
Target sequence (Q9Y4P1 whole entry, looked up): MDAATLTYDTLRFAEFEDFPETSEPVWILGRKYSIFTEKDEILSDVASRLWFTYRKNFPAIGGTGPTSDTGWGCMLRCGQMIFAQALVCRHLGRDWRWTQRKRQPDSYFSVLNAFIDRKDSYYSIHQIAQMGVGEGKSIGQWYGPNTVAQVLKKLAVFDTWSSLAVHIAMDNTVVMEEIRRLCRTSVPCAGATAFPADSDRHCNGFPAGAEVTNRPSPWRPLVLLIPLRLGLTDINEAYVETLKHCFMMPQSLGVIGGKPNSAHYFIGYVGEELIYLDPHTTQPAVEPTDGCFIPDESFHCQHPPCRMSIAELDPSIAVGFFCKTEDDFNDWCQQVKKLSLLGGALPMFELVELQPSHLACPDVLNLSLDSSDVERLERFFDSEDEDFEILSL
LANA-H2A inh – blockers of LANA interaction with H2A/H2B – biochemical, FP readout, HTS, primary screen; Protein LANA1 (Human herpesvirus 8 type P (isolate GK18)), Q9QR71; cell-free LANA-H2A/H2B peptide, fluorescence polarization; inhibition, % (no concentration beside the values); 0.6% of 320,000 active; in the data active means inhibition mostly above about 10%, no sharp cut-off; inactive means mostly below about 6.7%
HKDC1 inhibitor – HKDC1 hexokinase inhibitors, primary screen, biochemical, fluorescence, uHTS. 0.16% of 340,000 active. Q2TB90. inhibition, % at 20 µM. AID 493160, 2011. recombinant HKDC1, G6PDH/diaphorase resazurin coupled fluorescence;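 active means inhibition above about 35% when tested at 20 µM, limit read from the data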;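 further: plate controls were DMSO wells with enzyme for no effect and DMSO wells lacking enzyme for full effect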
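Test system: recombinant HKDC1 (HK5) hexokinase enzyme, produced in-house / Doses: 20 µM test compound, 1% DMSO / Timing: 90 min, room temperature / Detection: G6PDH/diaphorase-coupled fluorescence, 1 mM NADP, 100 µM resazurin, 525/613 nm / Control set: DMSO wells with and without enzyme mix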
HDAC3 inhib – HDAC3 deacetylase inhibitors, primary screen, biochemical, fluorescence, cell-free homogeneous. 0.15% of 320,000 active. recombinant HDAC3, fluorogenic peptide/trypsin coupled. inhibition, % at 8.3 µM. Histone deacetylase 3 (Homo sapiens), O15379. AID 2718, 2010; in the data active means inhibition above about 26%, passing the limit was not always enough; inconclusive means no clear call, values can overlap the other calls
AI-2 QS modul – Vibrio harveyi AI-2 quorum sensing modulators, primary screen, JMH597 strain, luminescence/OD600 ratio. activity change, % at 7.5 µM. 0.4% of 300,000 active. Vibrio harveyi JMH597 AI-2 luminescence/OD600 ratio, 9 h; stronger effect = lower value; strain lacks LuxN and CqsS sensors; 0 = neutral-control median; in the data active means activity change below about -75%, passing the limit was not always enough; inconclusive means no clear call, values can overlap the other calls;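 further: luminescence divided by OD600 gain over 9 h not by final OD600 alone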
* marks the source's active call; other numbers are inactive results; ? = inconclusive; / = no result given; + = active, no number; ! = a repeat was not active.

SMILES	A1 inh	ATG4B inh	LANA-H2A inh	HKDC1 inhibitor	HDAC3 inhib	AI-2 QS modul
CC[N+](C)(C)c1cccc(O)c1	-0.7	-6.8	20.1*!	-6.8	2.0	13.2
OC(CNCC1CCCO1)Cn1c2ccc(Cl)cc2c2cc(Cl)ccc21 (stereo not given)	1.8	-10.7	1.0	3.3	14.7	9.1
CC(NCC(O)COc1ccccc1)C1COc2ccccc2O1 (stereo not given)	-0.3	-7.8	1.9	1.1	-0.9	19.5
COc1cc(NC(=O)SC2=NCCS2)cc(OC)c1	/	-4.4	/	0.7	/	/
CC(C)C1COC(c2cccn2Cc2ccccc2Cl)=N1 (stereo not given)	2.2	0.2	19.6*	-2.2	-2.8	12.9
CCOc1ccccc1Nc1nnc(SCC(=O)NC(=O)c2cccn2C)s1	-2.2	-5.1	16.1*	2.8	1.0	17.5
O=C(COC(=O)Cc1c[nH]c2ccccc12)Nc1cccc2ccccc12	0.0	-14.2	14.2*	3.4	1.1	17.5
C/C=C(\C)CN1CCCC(N(C)CCc2ccc(OC)c(OC)c2)C1 (stereo not given)	0.5	2.4	-8.9	3.0	-1.2	7.1
COc1ccc(Cc2nnc(SCC(=O)NC(C)c3ccccc3)o2)cc1 (stereo not given)	1.3	-18.9	-5.8	6.4	-3.8	27.5
CCOC(=O)N1CC(=O)Nc2ccc(Br)cc2C1c1ccccc1 (stereo not given)	0.8	-3.0	105.6*	-3.9	-2.3	6.7
O=C1Nc2ccccc2Nc2ncccc21	0.0	-10.4	15.5*	-3.9	-9.9	11.0
C=CC[C@@H](CC(=O)N(CCO)Cc1ccccc1)C(=O)N[C@@H](COC(=O)[C@@H](CC=C)Cc1ccc(F)cc1)Cc1ccccc1	0.8	-5.0	4.4	1.4	35.2*	/
C[C@H](NC(=O)COc1ccccc1)C(=O)OCC(=O)c1cc2ccccc2o1	/	5.0	/	1.9	/	/
O=C(CCc1c[nH]c2ccccc12)N1CCCCCCC1	0.6	3.0	59.9*	-2.7	4.1	7.1
C[C@@H]1C[C@H]2[C@@H]3CCC4=CC(=O)C=C[C@]4(C)[C@@]3(F)[C@@H](O)C[C@]2(C)[C@@]1(O)C(=O)COP(=O)(O)O	0.6	-2.4	46.7*!	-5.6	4.6	27.4
Cc1cc(C)n2c(Br)c(CSc3nc4ccccc4s3)nc2n1	-0.5	-5.0	0.0	-1.4	0.5	28.5
CC(C)C[C@H]1CNC(=O)C(=O)N1CC1CCN(CC2CCC(C(C)(C)C)CC2)CC1 (stereo not given in full)	/	/	/	-4.2	/	/
COc1ccccc1C(=O)CC(=O)c1ccccc1	-3.8	-1.1	16.8*	-4.8	3.0	4.5
O=C1/C(=C/c2ccc(Br)cc2)Oc2cc(O)ccc21	-6.9	2.9	-8.8	2.5	-0.2	15.1
N#Cc1ccccc1NC(=O)COC(=O)/C=C/c1cn(-c2ccccc2)nc1-c1ccc(Cl)cc1	/	-3.0	/	-2.6	/	/
CSC(SC)=C(C#N)C(=O)c1ccccc1	6.7*	-3.9	12.4	2.1	5.1	36.4
Oc1cccc(C(Nc2nccs2)c2ccc3cccnc3c2O)c1 (stereo not given)	0.0	-4.5	9.4	-26.7	2.2	-85.0*
COc1cccc(-c2nnc3sc(-c4ccccc4)nn23)c1	0.8	30.9	1.0	0.7	-9.5	19.3
CC12COC3(C(=O)Nc4ccc5ccccc5c4)CC1CCC32C (stereo not given)	0.5	-7.8	31.8*	8.8	3.5	7.9
O=C(Nc1nnc(-c2cccs2)o1)c1cccc(F)c1	-1.5	-3.4	-0.7	1.1	4.8	-85.0*
SMILES	A1 inh	ATG4B inh	LANA-H2A inh	HKDC1 inhibitor	HDAC3 inhib	AI-2 QS modul
CC(C)C[C@@H](CN1CCCC1CN1C(=S)NC[C@@H]1Cc1ccc(O)cc1)N1C[C@H](Cc2ccc(O)cc2)N(CC2CCCCC2)C1=S (stereo not given in full)	/	/	/	-3.0	/	/
Cc1ccccc1C1CC(c2ccc(Br)cc2)Nc2nc(N)nn21 (stereo not given)	-0.2	0.9	17.4*	8.9	2.3	13.0
C=CC[C@H](CC(=O)N(CCO)Cc1ccccc1)C(=O)N[C@@H](COC(=O)[C@@H](CC=C)CC(=O)OC(C)(C)C)Cc1c[nH]c2ccccc12	-0.9	18.9	-12.8	2.5	39.9*	/
CNc1nc(-c2ccccc2)[n+](-c2ccc(C)cc2)s1	?	2.1	1.3	19.2	42.1*	41.3
Cn1c(O)c(/C=C2\C=Nc3ccccc32)sc1=Nc1ccc(C(=O)O)cc1	0.5	11.5	2.7	11.3	/	25.9
CC1(C)Cc2ccccc2C(C(Cc2ccccc2)C(N)=O)=N1 (stereo not given)	1.6	-3.1	6.5*	-7.7	-8.0	8.0
COc1cccc(/C=N/Nc2ccc([N+](=O)[O-])cn2)c1O	-8.6	14.9	1.4	35.8*	3.3	27.4
Cc1ccc(NC(=O)CNCc2cccs2)cc1Br	0.9	14.2	-5.7	-1.1	-2.7	-76.2*
CN(C(=O)CSc1nc2ccccc2c(=O)n1C)C1CCS(=O)(=O)C1 (stereo not given)	-1.0	-3.0	20.1*	-2.1	2.3	/
COc1cc(OC)cc(C(=O)NCC(=O)NCCN2C(=O)S/C(=C\c3ccc4c(c3)OCO4)C2=O)c1	/	-11.5	/	3.7	/	/
Nc1nnc(-c2cccc(Cl)c2Cl)c(N)n1	-0.4	-6.1	11.4*!	2.8	4.9	22.8
COc1cc(/C=C/C(=O)O)cc(S(=O)(=O)NC2CCCC2)c1OC	-0.1	-3.9	1.0	-5.1	-7.3	-4.0
O=S(=O)(c1ccc(=S)[nH]c1)N1CCCCCC1	1.0	-1.2	37.8*	1.2	3.1	/
